Data as given in ChEMBL document CHEMBL1156597, “Structure-activity relationship of kahalalide F synthetic analogues” (J Med Chem, 2008).

Experiments:
DU-145 = test: Cytotoxicity against human DU145 cells after 48 hrs by SRB assay; format: functional, cell-based; conditions: Homo sapiens, DU-145, 48 h; for CC50: read-out: LC50 (the source's name)
Procedure, shortened: (§1)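 Cells grown in RPMI 1640 with 10% FBS and penicillin/streptomycin at 37 °C and 5% CO₂, trypsinized, then seeded at 5 × 10³/well. After 18 h drug-free attachment, samples in DMSO/EtOH/PBS (0.5:0.5:99) were added for 48 h continuous exposure. Cells were fixed with cold TCA (1 h, 4 °C) and stained with SRB (10 min). Tris-solubilized stain read at 490 nm. Triplicate wells, mean ± SD; GI₅₀ derived.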

LNCaP = test: Cytotoxicity against human LNcaP cells after 48 hrs by SRB assay; format: functional; conditions: for CC50: read-out: LC50 (the source's name); procedure, shortened: as §1
[1] = Cytotoxicity against human IGROV cells after 48 hrs by SRB assay; format: functional; conditions: for CC50: read-out: LC50 (the source's name); procedure, shortened: as §1
[2] = Cytotoxicity against human IGROV-ET cells after 48 hrs by SRB assay; format: functional; conditions: for CC50: read-out: LC50 (the source's name); procedure, shortened: as §1
SK-BR-3 = test: Cytotoxicity against human SKBR3 cells after 48 hrs by SRB assay; format: functional; conditions: SK-BR-3, 48 h; for GI50: read-out: GI50; for CC50: read-out: LC50 (the source's name); procedure, shortened: as §1
SK-MEL-28 = test: Cytotoxicity against human SK-MEL-28 cells after 48 hrs by SRB assay; format: functional, cell-based; conditions: Homo sapiens, SK-MEL-28, 48 h; for GI50: read-out: GI50; for CC50: read-out: LC50 (the source's name); procedure, shortened: as §1
A549 = test: Cytotoxicity against human A549 cells after 48 hrs by SRB assay; format: functional, cell-based; conditions: Homo sapiens, A549, 48 h; for GI50: read-out: GI50; procedure, shortened: as §1
K562 = test: Cytotoxicity against human K562 cells after 48 hrs by SRB assay; format: functional; conditions: K562, 48 h; for CC50: read-out: LC50 (the source's name); procedure, shortened: as §1
PANC-1 = test: Cytotoxicity against human PANC1 cells after 48 hrs by SRB assay; format: functional; conditions: PANC-1, 48 h; for CC50: read-out: LC50 (the source's name); procedure, shortened: as §1
HT-29 = test: Cytotoxicity against human HT29 cells after 48 hrs by SRB assay; format: functional, cell-based; conditions: Homo sapiens, HT-29, 48 h; for CC50: read-out: LC50 (the source's name); procedure, shortened: as §1
LoVo = test: Cytotoxicity against human LoVo cells after 48 hrs by SRB assay; format: functional; conditions: for CC50: read-out: LC50 (the source's name)
HeLa = test: Cytotoxicity against human HeLa cells after 48 hrs by SRB assay; format: functional; conditions: for CC50: read-out: LC50 (the source's name); procedure, shortened: as §1
[3] = Cytotoxicity against human HeLa-APL cells after 48 hrs by SRB assay; format: functional; procedure, shortened: as §1

| Compound | GI50 (DU-145; read-out: GI50) [µM] | CC50 (DU-145) [µM] | GI50 (LNCaP) [µM] | TGI (LNCaP) [µM] | CC50 (LNCaP) [µM] | CC50 [1] [µM] | CC50 [2] [µM] | CC50 (SK-BR-3) [µM] | CC50 (SK-MEL-28) [µM] | LC50 (A549) [µM] | GI50 (K562) [µM] | TGI (K562) [µM] | CC50 (K562) [µM] | CC50 (PANC-1) [µM] | CC50 (HT-29) [µM] | GI50 (LoVo) [µM] | TGI (LoVo) [µM] | CC50 (LoVo) [µM] | CC50 (HeLa) [µM] | LC50 (concentration giving 50% net cell kill) [3] [µM] | further results |
| --- | --- | --- | --- | --- | --- | --- | --- | --- | --- | --- | --- | --- | --- | --- | --- | --- | --- | --- | --- | --- | --- |
| C/C=C1\NC(=O)[C@H](Cc2ccccc2)NC(=O)[C@@H](C(C)C)NC(=O)[C@@H]([C@H](C)CC)NC(=O)[C@H](NC(=O)[C@H](NC(=O)[C@H](CCCN)NC(=O)[C@H]2CCCN2C(=O)[C@H](NC(=O)[C@H](CC(C)C)NC(=O)[C@@H](NC(=O)[C@H](NC(=O)CCCC(C)C)C(C)C)[C@@H](C)O)C(C)C)[C@H](C)CC)[C@H](C)OC(=O)[C@H](C(C)C)NC1=O | 0.941 | 0.863 | 1.03 | 1.12 | 1.23 | 0.375 | 0.383 | 0.689 | 8.75 | 1.11 | 2.1 | 2.21 | 2.3 | 2.51 | 0.479 | 0.312 | 0.324 | 0.337 | 0.765 | 0.807 | GI50 (DU-145): 0.903 µM; TGI [1]: 4.02 µM; GI50 ([1]; read-out: GI50): 0.464 µM; TGI [2]: 0.38 µM; GI50 ([2]; read-out: GI50): 0.35 µM; TGI (SK-BR-3): 0.482 µM; GI50 (SK-BR-3): 0.445 µM; TGI (SK-MEL-28): 9.12 µM; GI50 (SK-MEL-28): 0.964 µM; TGI (A549): 1.19 µM; GI50 (A549): 1.28 µM; GI50 (PANC-1): 3.29 µM; TGI (PANC-1): 4.87 µM; GI50 (HT-29): 0.612 µM; TGI (HT-29): 0.679 µM; GI50 (HeLa): 1.02 µM; TGI (HeLa): 0.887 µM; GI50 [3]: 0.939 µM; TGI [3]: 0.871 µM |
| C/C=C1\NC(=O)[C@H](Cc2ccccc2)NC(=O)[C@@H](C(C)C)NC(=O)[C@@H]([C@H](C)CC)NC(=O)[C@H](NC(=O)[C@H](NC(=O)[C@H](CCCN)NC(=O)[C@H]2CCCN2C(=O)[C@H](NC(=O)CNC(=O)[C@@H](NC(=O)[C@H](NC(=O)CCCC(C)C)C(C)C)[C@@H](C)O)C(C)C)[C@H](C)CC)[C@H](C)OC(=O)[C@H](C(C)C)NC1=O | – | 1.7 | 3.05 | 3.32 | 1.58 | 0.649 | 0.722 | 2.85 | 1.48 | 1.96 | 2.57 | 3.12 | 2.5 | 2.6 | 0.911 | 10.7 | 9.72 | 4.92 | 1.07 | 1.36 | – |
| C/C=C1\NC(=O)[C@H](Cc2ccccc2)NC(=O)[C@@H](C(C)C)NC(=O)[C@@H]([C@H](C)CC)NC(=O)[C@H](NC(=O)[C@H](NC(=O)[C@H](CCCN)NC(=O)[C@H]2CCCN2C(=O)[C@H](NC(=O)[C@@H](NC(=O)[C@@H](NC(=O)[C@H](NC(=O)c2ccccc2)C(C)C)[C@@H](C)O)C(C)C)C(C)C)[C@H](C)CC)[C@H](C)OC(=O)[C@H](C(C)C)NC1=O | 1.21 | 1.04 | 1.19 | 1.37 | 1.54 | 3.91 | 0.436 | 1.39 | 0.901 | 1.12 | 0.431 | 1.51 | 2.45 | 2.54 | 0.508 | 0.353 | 0.423 | 0.573 | 0.732 | 0.834 | TGI (DU-145): 1.12 µM; GI50 [1]: 0.565 µM; GI50 ([1]; read-out: GI50): 0.997 µM; GI50 [2]: 0.521 µM; GI50 ([2]; read-out: GI50): 0.627 µM; TGI (SK-BR-3): 1.36 µM; GI50 (SK-BR-3): 0.874 µM; TGI (SK-MEL-28): 1.01 µM; GI50 (SK-MEL-28): 1.12 µM; TGI (A549): 1.22 µM; GI50 (A549): 1.32 µM; GI50 (PANC-1): 5.38 µM; TGI (PANC-1): 4.94 µM; GI50 (HeLa): 1.21 µM; TGI (HeLa): 0.945 µM; GI50 [3]: 1.04 µM; TGI [3]: 0.934 µM |
| C/C=C1\NC(=O)[C@H](Cc2ccccc2)NC(=O)[C@@H](C(C)C)NC(=O)[C@@H]([C@H](C)CC)NC(=O)[C@H](NC(=O)[C@H](NC(=O)[C@H](CCCN)NC(=O)[C@H]2CCCN2C(=O)[C@H](NC(=O)[C@@H](NC(=O)[C@@H](NC(=O)[C@@H](Cc2ccccc2)NC(=O)CCCC(C)C)[C@@H](C)O)C(C)C)C(C)C)[C@H](C)CC)[C@H](C)OC(=O)[C@H](C(C)C)NC1=O | 3.9 | 1.6 | 2.28 | 3.13 | 1.49 | 0.449 | 0.68 | 1.67 | 1.4 | 1.84 | 3.4 | 4.68 | 2.36 | 2.45 | 5.59 | 2.62 | 2.71 | 2.8 | 1.01 | 1.28 | TGI (DU-145): 3.68 µM; GI50 [1]: 0.862 µM; GI50 ([1]; read-out: GI50): 2.01 µM; TGI [2]: 1.73 µM; GI50 ([2]; read-out: GI50): 2.24 µM; TGI (SK-BR-3): 2.19 µM; GI50 (SK-BR-3): 2.34 µM; TGI (SK-MEL-28): 2.92 µM; GI50 (SK-MEL-28): 2.64 µM; TGI (A549): 2.75 µM; GI50 (A549): 2.65 µM; GI50 (PANC-1): 5.44 µM; TGI (PANC-1): 4.76 µM; GI50 (HeLa): 2.21 µM; TGI (HeLa): 2.69 µM; GI50 [3]: 0.179 µM; TGI [3]: 1.7 µM |
